Source: PubChem BioAssay
SMARCA2 activ: activators of SMARCA2 function. MG213 cells, MMTV-luciferase reporter, dexamethasone, overnight. activation, % at 9.1 µM. 370,000 tested, 1% active. AID 652017; in the data active = activation above about 7.8%;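 note: 0% = vehicle wells and 100% = reference activator wells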
NR2E3 ag-1: agonists of human NR2E3 nuclear receptor. Q9Y5X4. CHO-S Gal4-NCOR/VP16-NR2E3 two-hybrid, luciferase. inhibition of corepressor binding, % at 3.98 µM. 360,000 tested, 0.35% active;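 active = inhibition above the mean of all tested compounds plus 3 SD, cut at about 70% in these data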;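 note: 0% = DMSO with NR2E3 transfected cells and 100% = cells lacking NR2E3 construct; higher means lower luciferase signal from less NR2E3 corepressor binding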
Target sequence (Q9Y5X4 whole entry, looked up, the tested form may be a part): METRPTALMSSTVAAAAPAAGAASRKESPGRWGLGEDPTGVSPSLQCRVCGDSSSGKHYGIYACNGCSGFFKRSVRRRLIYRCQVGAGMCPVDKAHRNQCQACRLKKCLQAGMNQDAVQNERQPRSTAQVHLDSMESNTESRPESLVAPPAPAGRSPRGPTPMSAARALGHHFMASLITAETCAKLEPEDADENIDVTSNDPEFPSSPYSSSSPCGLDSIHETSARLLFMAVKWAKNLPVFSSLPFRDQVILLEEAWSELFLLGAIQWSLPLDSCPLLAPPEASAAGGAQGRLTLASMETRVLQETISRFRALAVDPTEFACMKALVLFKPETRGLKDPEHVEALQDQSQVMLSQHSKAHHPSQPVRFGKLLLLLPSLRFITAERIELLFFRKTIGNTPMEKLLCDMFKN
GASC-1 inh: human JMJD2C demethylase inhibition; inhibition, % at 2.35 µM; Q9H3R0; GST-JMJD2C(1-420) H3K9me3 demethylation, DELFIA europium; 330,000 tested, 0.069% active;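 active = more than half of a compound's replicate wells show inhibition beyond 50%, single wells judged on their own value; inconclusive = some, but no more than half, of replicates pass 50% inhibition; inactive = no replicate passes 50% inhibition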;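 note: signal counts dimethyl H3K9 product captured on neutravidin plate; 0% = median of DMSO wells and 100% = 0.3 times that DMSO median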
DAX1 inh-1: DAX1 (NR0B1) inhibition, primary screen; inhibition, % at 6.8 µM; HEK293T StAR-luciferase reporter, SF-1/DAX-1 repression relief; AID 652010; 370,000 tested, 1.1% active;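 active = inhibition above the mean over all tested compounds plus 3 SD, cut at about 3.6% in these data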;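 note: 0% = DAX-1 cells with DMSO and 100% = cells lacking DAX-1 with DMSO; higher inhibition means more luminescence from relief of DAX-1 repression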
DAX1 inh-2: inhibitors of human orphan nuclear receptor DAX1 (NR0B1); HEK293 Gal4-DAX1 luciferase reporter, luminescence; AID 504766; 340,000 tested, 0.99% active; inhibition, % at 6.75 µM; P51843;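 active = inhibition above the mean over all tested compounds plus 3 SD, cut at about 4.2% in these data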;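 note: 0% = DAX1-transfected cells with DMSO and 100% = empty-vector control cells with DMSO; inhibition shows as a rise in luminescence from relieved DAX1 repression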
Target sequence (P51843 207-470 limits assumed): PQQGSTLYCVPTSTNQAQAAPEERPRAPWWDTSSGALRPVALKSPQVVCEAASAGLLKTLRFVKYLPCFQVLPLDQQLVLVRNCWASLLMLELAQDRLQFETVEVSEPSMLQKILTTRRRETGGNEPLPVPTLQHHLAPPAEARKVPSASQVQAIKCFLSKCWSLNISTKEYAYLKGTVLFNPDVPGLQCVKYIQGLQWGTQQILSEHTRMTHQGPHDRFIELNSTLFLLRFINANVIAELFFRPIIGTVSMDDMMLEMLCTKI
NR2E3 ag-2: activates human photoreceptor nuclear receptor NR2E3. Q9Y5X4. GST-NR2E3/biotin-RetCOR TR-FRET, 1536-well. inhibition of corepressor binding, % at 4.78 µM. 320,000 tested, 0.12% active. AID 2300;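 active = percent inhibition above the cutoff of mean plus 3 SD of all tested compounds, set per screening campaign, cut at about 20% in these data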;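 note: 0% = DMSO wells and 100% = biotin wells as full block of FRET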
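Assay system: NR2E3–RetCOR corepressor complex. Quantity: 1.35 nM GST-NR2E3. Buffer or medium: pH 7.5 Tris-based buffer. Reagent: biotinylated RetCOR corepressor at 7 nM final. Schedule: 5 h at 4 °C. Detection: TR-FRET, emission read at 617 and 671 nm. Replicates: one well per compound, singlicate testing.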
SMARCA2 conf: SMARCA2 activation, confirmation screen; shares compounds with SMARCA2 activ; MG213 cells, MMTV-luciferase with dexamethasone, luminescence, overnight; MG213 cells expressing E1A, Rb sequestered; DMSO wells 0%, reference activator 100%; activation, % at 9.1 µM; 3,500 tested, 30% active; AID 652260;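 active = activation above its plate's cutoff, the mean activation of tested wells plus 3 SD, cut at about 7.9% in these data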
VP16 Luc act: activates GAL4-VP16 luciferase, flagging SMARCA2 activator hits. shares compounds with SMARCA2 activ. HEK293 GAL4-VP16 pG5luc reporter, luciferase luminescence; scaled: DMSO wells 0%, SAHA wells 100%. activation, % at 9.1 µM. 3,500 tested, 41% active. AID 686939;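 active = activation above the solvent-only control well mean plus 3 SD, averaged across control plates, cut at about 5.2% in these data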
* hit, by the source's call; ? = inconclusive; / = no result shown. This is a sample that favours compounds with a hit; in the whole collection about 3.2% have one here.

SMILES | SMARCA2 activ | NR2E3 ag-1 | GASC-1 inh | DAX1 inh-1 | DAX1 inh-2 | NR2E3 ag-2 | SMARCA2 conf | VP16 Luc act
Cc1nc2cc(C(=O)N3CCN(C(=O)OCc4ccccc4)CC3)ccc2n1C1CCCC1 | 2 | / | / | 0 | / | / | / | /
COc1ccc(-c2cc(-c3nnc4sc(-c5cccs5)nn34)[nH]n2)cc1 | 8.5* | / | / | 1 | / | / | 7 | 8.1*
COC(=O)[C@]12C[C@H](CC(=O)NCCc3ccccc3OC)C(=O)N(CCc3ccc(OC)c(OC)c3)C1=C[C@H](C(C)(C)C)O[C@@H]2C | -1 | / | / | -2 | / | / | / | /
Fc1ccc(N/N=C/c2cccnc2)c(F)c1 | 8.4* | -1 | 4 | 0 | 1 | 2 | 1 | 1
C=C(C)CSc1nnc(-c2ccc(OC)cc2)n1N | 9.5* | -1 | 5 | 1 | 1 | 4 | 0 | 2
CSc1ccccc1C(=O)Nc1ccc2c(c1)CCC2 | 5 | -44 | 4 | 0 | 1 | -2 | / | /
COC(=O)C(C(=O)OC)C1OC23CN(S(=O)(=O)c4ccc(C)cc4)C=CC2(C)C3c2ccccc21 (stereo not drawn) | -4 | / | / | -2 | / | / | / | /
CC(=O)c1nn(-c2cccc(Br)c2)cc1C(=O)c1ccccc1 | -2 | -8 | -4 | 0 | -1 | 2 | / | /
COc1ccc(C(=O)OCC(=O)Nc2ccc(F)c(F)c2F)cc1OC | 10* | -19 | 0 | 0 | 0 | 1 | 1 | -1
O=C1CC(c2cc(-c3ccccc3)no2)C1 | 9.7* | -71 | 10 | 2 | 2 | 1 | 3 | 7.5*
O=C(Cc1csc(Nc2nc(=S)[nH]c3ccccc23)n1)NCCCN1CCN(c2ccccc2F)CC1 | 15* | 16 | -4 | 1 | -1 | -3 | 9.6* | 2
COc1ccc2cc(-c3cccc4[nH]cc(C)c34)ccc2c1 | -2 | / | / | -1 | / | / | / | /
Cc1c(-c2ccccc2)nc2ccccc2c1C(=O)NCc1cccs1 | 8.1* | 4 | -2 | 0 | -3 | 3 | -2 | 1
Cn1cccc1/C=C1\SC(=Nc2cccc(O)c2)NC1=O | 9.9* | -156 | 5 | 1 | 2 | -1 | 10* | 11*
Cc1ccc2nc(-c3cccc(Br)c3)c(Cc3ccccc3)n2c1 | 10* | -71 | / | 4.2* | / | / | 2 | 5
CCCC12CN3CCN(CC(C3)/C1=N\NC(=O)c1ccccc1N)C2 | 3 | -79 | 5 | 2 | 2 | 0 | / | /
CC(=O)NC(=O)c1ccc(-c2ccc(Cl)cc2)o1 | 8.5* | -15 | 3 | 0 | 2 | 2 | 7 | 4
CC(C)C[C@@H]1COc2cc(N3CCSCC3)ccc2S(=O)(=O)N1C | -1 | / | / | -2 | / | / | / | /
CCc1cccc2c(C(=O)COC(=O)c3c(C)noc3C)c[nH]c12 | 8.6* | -27 | -4 | 0 | 0 | 1 | 4 | 0
Cc1csc(=N)n1-c1ccc(Cl)cc1 | 5 | -109 | 0 | 2 | 2 | 0 | / | /
COc1ccc(S(=O)(=O)N2CCCC2)cc1NC(=O)c1ccccc1 | 8.1* | -11 | 11 | 0 | 2 | 3 | 0 | 2
Cc1cnc(CN2CCc3c([nH]c4ccccc34)C2CC(C)C)[nH]1 (stereo not drawn) | -2 | 6 | -20 | -1 | 0 | 4 | / | /
CCOC(=O)C1CCN(C(=O)Cn2cnc3sc(C)c(S(=O)(=O)N4CCC(C)CC4)c3c2=O)CC1 | 8.1* | 6 | 20 | 0 | 0 | -1 | -2 | -1
O=[N+]([O-])c1cc(Cl)ccc1Sc1cccc2cccnc12 | -3 | -3 | / | 0 | -1 | -1 | / | /
CCOC(=O)Cc1c(C)nc2c(-c3ccccc3)c(C)nn2c1C | 12* | -19 | 159 | 0 | -1 | 1 | 2 | 1
SMILES | SMARCA2 activ | NR2E3 ag-1 | GASC-1 inh | DAX1 inh-1 | DAX1 inh-2 | NR2E3 ag-2 | SMARCA2 conf | VP16 Luc act
C(=C\n1nnc2ccccc21)/c1ccccn1 | 8.7* | -156 | 6 | 3 | 1 | -2 | 8 | 10*
O=C(NC1CCCCN(Cc2ccc(Cl)cc2)C1=O)c1ccc(F)cc1 (stereo not drawn) | -4 | / | / | -1 | / | / | / | /
O=c1[nH]cnc2cc(-c3ccc(Br)cc3)sc12 | 10* | -72 | 14 | 1 | 0 | 6 | 5 | 3
CCCn1nnnc1NC(=O)c1ccc(C)cc1Cl | 8.0* | -4 | 2 | 0 | 2 | 5 | -1 | 0
CCc1ccc(S(=O)(=O)/N=C2\C=CC(=O)c3ccccc32)cc1 | / | / | 12 | / | / | 3 | / | /
CN(C)CCCNc1c2ccccc2nc2ccccc12 | -2 | -19 | 16 | 0 | 0 | -2 | / | /
O=C(Nc1ccc(OC(F)F)c(Cl)c1)c1ccccn1 | 12* | -120 | -3 | 4.5* | 5.2* | -2 | 11* | 19*
O=C(C1CCN(c2cncnc2)CC1)N1CCOCC1 | -2 | / | / | -1 | / | / | / | /
S=C(Nc1ccccc1)c1ccccn1 | 8.2* | -52 | -3 | 1 | 1 | -2 | 30* | 9.4*
COc1ccc(-n2c(C)c3c(OC)cccc(=O)c3c2C)cc1 | 11* | -25 | 0 | 1 | 2 | 4 | -3 | 1
O=C1Nc2ccccc2C1(c1ccccc1)c1ccccc1 | 11* | -26 | 0 | 0 | 0 | -3 | 3 | -2
Cc1cc(C(=O)COC(=O)C2=COCCO2)c(C)n1-c1ccc2c(c1)OCO2 | 1 | -20 | -5 | -1 | -1 | -2 | / | /
O=C(c1cc(-c2ccccc2O)on1)N1CCc2ccccc2C1 | 8.6* | -55 | -2 | 2 | 1 | -1 | 2 | 1
COCCCNC(=O)CSC1=Nc2ccccc2C2=NC(c3ccccc3)C(=O)N12 (stereo not drawn) | -1 | -42 | 6 | -1 | -1 | 6 | / | /
Cn1c(SCC(=O)Nc2ccccc2-c2ccccc2)nnc1-c1cnccn1 | -6 | / | / | -1 | / | / | / | /
O=C(c1noc2c1CCc1ccccc1-2)N1CCOCC1 | 9.3* | -69 | 22 | 0 | 0 | -2 | 9.6* | 5
O=C(NCCc1ccc(Cl)cc1)c1nnc(Cc2ccc(Cl)cc2)o1 | 3 | -22 | 5 | 2 | 1 | 4 | / | /
COc1ccc(Cn2c(=O)[nH]c3cc(C(=O)NCc4ccc5c(c4)OCO5)ccc3c2=O)cc1 | 0 | 3 | -2 | 0 | -1 | 4 | / | /
COc1ccc(C(=O)Nc2cccc(-c3cnc4ccccc4n3)c2)cc1 | 8.4* | -38 | 7 | 0 | 0 | 1 | -3 | 3
